# Source: PubChem (Broad Institute)
# Shown are actives, neighbours in structure and some others; about 2.4% of the full set was active somewhere.
# PGC1a acetyl inh – PGC1a acetylation modulation, inhibitor mode; AID 651687; U2OS PGC1a acetylation, AlphaScreen anti-acetyl-lysine; with virally co-expressed GCN5 acetyltransferase; hit rate 0.17% among 350,000; inhibition, % at 15.6 µM;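 active = every replicate shows inhibition of at least 40%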;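 note: 0% = neutral control wells and 100% = positive control wells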
# Casp6 inh – caspase-6 (human) enzyme inhibition | purified caspase-6, Z-VEID-R110 cleavage fluorescence | inhibition, % at 12.5 µM | hit rate 0.53% among 350,000 | AID 686996;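 active = mean inhibition across replicates at least about 35%, with every replicate also reaching that limit, limit read from the data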;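 note: 0% = median of neutral control wells and 100% = no fluorescence left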
# ERAP1 HTS inh – inhibitors of human ERAP1 aminopeptidase. AID 652197. inhibition, % at 10.7 µM. hit rate 0.15% among 340,000. Q9NZ08. recombinant ERAP1, Leu-AMC fluorescence, 60 min;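 active = mean replicate inhibition of at least 30%, or all replicates individually reaching that 30% level; inactive = mean below 30% and not every replicate reaching it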;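 note: 0% = neutral control wells and 100% = L-leucinethiol positive control wells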
# Target sequence (Q9NZ08 whole entry, looked up): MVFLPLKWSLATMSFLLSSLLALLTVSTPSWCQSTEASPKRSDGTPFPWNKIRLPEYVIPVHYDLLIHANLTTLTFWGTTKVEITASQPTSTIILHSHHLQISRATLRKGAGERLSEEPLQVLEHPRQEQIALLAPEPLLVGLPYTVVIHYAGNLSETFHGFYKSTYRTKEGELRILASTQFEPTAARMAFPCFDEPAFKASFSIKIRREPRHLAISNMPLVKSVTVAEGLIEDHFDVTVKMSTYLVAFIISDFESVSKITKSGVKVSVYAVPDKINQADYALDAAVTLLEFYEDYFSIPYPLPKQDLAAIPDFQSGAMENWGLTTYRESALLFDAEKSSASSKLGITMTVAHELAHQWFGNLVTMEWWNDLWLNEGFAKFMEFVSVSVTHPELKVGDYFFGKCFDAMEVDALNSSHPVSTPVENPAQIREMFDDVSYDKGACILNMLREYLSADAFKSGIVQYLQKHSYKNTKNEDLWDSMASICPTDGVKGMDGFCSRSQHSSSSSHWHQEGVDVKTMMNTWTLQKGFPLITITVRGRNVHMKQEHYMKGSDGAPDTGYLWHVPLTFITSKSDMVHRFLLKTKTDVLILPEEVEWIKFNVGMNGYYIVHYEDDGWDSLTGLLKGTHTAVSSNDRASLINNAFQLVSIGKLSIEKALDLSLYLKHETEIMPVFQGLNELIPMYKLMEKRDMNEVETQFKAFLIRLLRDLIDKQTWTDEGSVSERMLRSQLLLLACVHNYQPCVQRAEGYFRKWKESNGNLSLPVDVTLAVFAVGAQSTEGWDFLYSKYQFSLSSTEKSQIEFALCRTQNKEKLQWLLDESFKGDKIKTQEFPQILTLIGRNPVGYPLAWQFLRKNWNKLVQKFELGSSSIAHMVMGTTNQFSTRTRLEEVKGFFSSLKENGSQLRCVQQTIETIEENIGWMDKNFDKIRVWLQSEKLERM
# rRNA inh HTS – inhibits bacterial ribosomal RNA function over humanized ribosomes | E. coli WT GFP vs humanized-ribosome RFP mutants, fluorescence, 24 h; active compounds read low; DMSO median 0, no signal -100 | GFP signal change (wild-type ribosome), % (test concentration not listed) | hit rate 1.6% among 350,000 | AID 720706;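 active = significant combined selectivity score with lowered wild-type GFP, culture density cut under 30%, mutant RFP and density less affected; inactive = any of these conditions unmet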
# S100A4 MyoIIA – inhibitors of human S100A4 binding to myosin IIA peptide | S100A4/TAMRA-MyoIIA peptide fluorescence polarization | inhibition, % at 10.7 µM | hit rate 0.14% among 360,000 | AID 652163;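 active = mean inhibition of at least 70% across replicates, with every replicate also reaching that level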
#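 Test system: S100A4 monomer protein; Medium: HEPES pH 7.2 with CaCl2, KCl, NaCl, DTT, Triton; Probe or stimulus: TAMRA-labelled myosin IIA heavy-chain peptide probe, 5 nM; Doses: one dose per compound; Times: polarization read 5 min after assay mix addition, stable 5–60 min; Benchmarks: neutral control DMSO, positive control TFP.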
# ARNT-TACC3 inh – ARNT/TACC3 interaction disruption; hit rate 0.66% among 390,000; inhibition, % at 9.99 µM; AlphaScreen His-ARNT PAS-B/GST-TACC3 binding, luminescence; TACC3 fragment carries E629A point mutation; Q9Y6A5;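 active = mean inhibition of replicates at least 50% and at least half of replicates each reaching 50%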;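 note: 0% = complete ARNT plus TACC3 wells and 100% = ARNT alone without TACC3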
# * = called active by the depositor; · = no result given.
SMILES,PGC1a acetyl inh,Casp6 inh,ERAP1 HTS inh,rRNA inh HTS,S100A4 MyoIIA,ARNT-TACC3 inh
CN1C2=NCCN2C(=O)c2cc(Cl)ccc21,·,-5,111*,3,-12,-12
O=S(=O)(Nc1nccs1)c1ccc(NCc2cc(Br)cc(Br)c2O)cc1,-6,-2,-3,-47*,12,-2
CCC(=O)N(C)C[C@H]1Oc2cc(C#CC(C)C)ccc2S(=O)(=O)N([C@@H](C)CO)C[C@H]1C,2,-1,1,-1,-11,-2
NNC(=O)c1[nH]c2ccc(Br)cc2c1-c1ccccc1,·,1,-1,-26*,-15,-14
O=C(Nc1ccccc1)c1ccc2nc(-c3ccco3)c(-c3ccco3)nc2c1,2,·,·,·,·,47*
C=CCNC(=O)CSc1nc2cc(C(=O)OCC)ccc2n1CC,2,-1,0,-43*,0,-2
COc1ccc(CN(C)C[C@H]2Oc3c(NC(=O)NC4CCCCC4)cccc3C(=O)N([C@@H](C)CO)C[C@H]2C)cc1,1,3,-16,2,-7,5
O=C(O)CC1(CC(=O)Nc2ccc(F)c(Cl)c2)CCCCC1,15,1,-4,-23*,-2,·
Cn1nnnc1SCC(=O)NCc1cc([N+](=O)[O-])ccc1O,·,2,2,10,5,0
CCOC(=O)Cc1csc(NC(=O)CCSc2ccccc2)n1,-6,3,1,-21*,-7,-1
CCOC(=O)N1CCN(C2=C(NS(=O)(=O)c3ccc(NC(C)=O)cc3)C(=O)c3ccccc3C2=O)CC1,10,19,2,3,-10,31*
O=C(NC[C@@H]1CC[C@@H]2[C@@H](CN2Cc2cccc(Cl)c2)O1)C1CC1,·,0,2,·,-3,·
CCCN1[C@@H]2Cn3c(cccc3=O)[C@H]1[C@@H](C(=O)N[C@@H](C)c1ccccc1)[C@@H]2CO,8,1,1,1,8,·
COc1ccccc1NC(=O)c1ccccc1S(=O)(=O)c1ccc([N+](=O)[O-])cc1,-6,40*,-4,2,2,-1
CCNC(=O)C[C@@H]1CC[C@@H]2[C@H](COc3ccc(NC(=O)c4ccc(F)c(F)c4)cc3C(=O)N2C)O1,-3,-2,0,1,-2,-2
COc1ccc2[nH]c3c(NCCCOC(C)C)ncnc3c2c1,·,12,0,-6,-5,15
CCOC(=O)Cn1c(=N)n(CCOc2ccc(Br)cc2)c2ccccc21,-1,-3,-2,-48*,-5,8
COC(=O)CC1=C(c2ccc([N+](=O)[O-])cc2)CCC1=O,-13,0,-2,-19*,-14,4
c1ccc2c(c1)CCc1ccccc1C2=C1CCNCC1,-17,0,6,-36*,1,2
COc1cccc(/C=N/NC(=O)c2c(-c3ccccc3)noc2C)c1O,9,·,·,·,·,·
Cc1ccc(NS(=O)(=O)c2ccc3c(c2)NC(=O)CCS3)c(C)c1,10,1,1,-33*,-15,-10
O=C(CCc1ccccc1Cl)NC1CCCN(c2ccc(C(F)(F)F)cn2)C1 (stereo unspecified),8,-2,-1,-2,179*,13
COc1ccc2c3c(n(C)c2c1)[C@@H](CO)N(CC1CCCCC1)CC31CCN(Cc2nccs2)CC1,·,-2,-1,-12,12,·
COc1ccc(-c2cnc3c(c2)C(=O)N([C@H](C)CO)C[C@@H](C)[C@@H](CN(C)C(=O)Nc2c(C)noc2C)O3)cc1,43*,-1,0,4,10,-1
CO[C@@H]1CN(C)C(=O)c2ccc(NC(=O)C3CCC3)cc2OC[C@H](C)N(C)C[C@H]1C,·,2,3,2,2,-15
CC(=O)c1sc(N/N=C/c2cccc(O)c2)nc1C,-7,-2,9,-21*,-10,1
Nc1c(/C=C2/C=CC(=O)C(O)=C2)c(=O)nc2sc(CC(=O)N3CCCCC3)nn12,-11,83*,2,7,-2,-1
Cc1cc(C=O)c(C)n1-c1cccc(C(=O)O)c1,10,33,2,23,-7,3
